In ChEMBL document CHEMBL2331149, “Towards dual antithrombotic compounds - balancing thrombin inhibitory and fibrinogen GPIIb/IIIa binding inhibitory activities of 2,3-dihydro-1,4-benzodioxine derivatives through regio- and stereoisomerism” (Eur J Med Chem, 2013):

Tests used:
Homo sapiens [1] = organism: Homo sapiens; assay: Selectivity ratio of Ki for trypsin (unknown origin) to Ki for thrombin (unknown origin)
Homo sapiens [2] = organism: Homo sapiens; assay: Selectivity ratio of Ki for factor 10a (unknown origin) to Ki for thrombin (unknown origin)
Integrin alpha-V/beta-3 = Integrin alpha-V/beta-3 (Homo sapiens, UniProt P05106+P06756); assay: Inhibition of biotinylated fibrinogen binding to human alphavbeta3 integrin receptor after 2 hrs by solid-phase competitive displacement assay; type: protein-complex assay
Summary of the method: (§1)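 Solid-phase competition with isolated human receptor (GPIIb/IIIa or GPV/IIIa) adsorbed overnight at 4 °C in Tris/NaCl buffer with 1 mM Ca2+, Mg2+ and Mn2+, pH 7.4. Blocked with 1% BSA. Serially diluted compounds plus biotinylated human fibrinogen incubated 2 h at room temperature. Bound fibrinogen detected with peroxidase anti-biotin antibody and chemiluminescence. Duplicates, at least three runs; IC50 from sigmoid fit.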

Trypsin = Trypsin (Homo sapiens, UniProt P07477+P07478+P35030); assay: Inhibition of trypsin (unknown origin) using S-2222 as substrate preincubated with enzyme for 15 mins prior to substrate addition measured every 10 s by amidolytic method; type: protein assay
Summary of the method: (§2)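 Chromogenic amidolytic assay read at 405 nm, 25 °C, with final enzyme levels: thrombin 0.5 NIH E/mL with S-2238 at 20 and 40 µM; factor Xa 1 mBAEE E/mL with S-2222 at 100 and 200 µM; trypsin 0.5 nkat/mL with S-2222 at 50 and 100 µM. Inhibitor diluted from DMSO stock to 0.5–100 µM, three concentrations, triplicate. Ki by Cheng–Prusoff from initial rates, averaged over all combinations.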

[3] = target: Integrin alpha-IIb/beta-3 (Homo sapiens, UniProt P05106+P08514); assay: Inhibition of biotinylated fibrinogen binding to human GP 2b/3a after 2 hrs by solid-phase competitive displacement assay; type: protein-complex assay; summary of the method: as §1
Coagulation factor X = Coagulation factor X (Homo sapiens, UniProt P00742); assay: Inhibition of factor 10a (unknown origin) using S-2222 as substrate preincubated with enzyme for 15 mins prior to substrate addition measured every 10 s by amidolytic method; summary of the method: as §2
Prothrombin = Prothrombin (Homo sapiens, UniProt P00734); assay: Inhibition of thrombin (unknown origin) using S-2238 as substrate preincubated with enzyme for 15 mins prior to substrate addition measured every 10 s by amidolytic method; summary of the method: as §2

| SMILES | Ratio Ki (Homo sapiens [1]) | Ratio Ki (Homo sapiens [2]) | IC50 (Integrin alpha-V/beta-3) [nM] | Ki (Trypsin) [nM] | IC50 [3] [nM] | Ki (Coagulation factor X) [nM] | Ki (Prothrombin) [nM] |
| --- | --- | --- | --- | --- | --- | --- | --- |
| N=C(N)c1ccc(OC[C@@H]2COc3cc(N(Cc4ccccc4)C(=O)C(=O)O)ccc3O2)cc1 | 0.3 | 1.3 | > 200000 | 1550 | 1210 | 5190 | 5180 |
| N=C(N)c1ccc(OC[C@H]2COc3ccc(N(Cc4ccccc4)C(=O)C(=O)O)cc3O2)cc1 | 1 | 19.1 | > 200000 | 267 | 42600 | 5080 | 266 |
| CCOC(=O)C(=O)N(Cc1ccccc1)c1ccc2c(c1)OC[C@H](COc1ccc(C(=N)N)cc1)O2.O=C(O)C(F)(F)F | 0.65 | 3.46 | > 200000 | 283 | > 200000 | 1510 | 436 |
| N=C(N)c1ccc(OC[C@H]2COc3cc(N(Cc4ccccc4)C(=O)C(=O)O)ccc3O2)cc1 | 0.28 | 1.17 | > 200000 | 463 | 665 | 1960 | 1670 |

Continued, values first:

| Ratio Ki (Homo sapiens [1]) | Ratio Ki (Homo sapiens [2]) | IC50 (Integrin alpha-V/beta-3) [nM] | Ki (Trypsin) [nM] | IC50 [3] [nM] | Ki (Coagulation factor X) [nM] | Ki (Prothrombin) [nM] | SMILES |
| --- | --- | --- | --- | --- | --- | --- | --- |
| 0.39 | 1.3 | > 200000 | 644 | > 200000 | 2150 | 1650 | CCOC(=O)C(=O)N(Cc1ccccc1)c1ccc2c(c1)OC[C@@H](COc1ccc(C(=N)N)cc1)O2.O=C(O)C(F)(F)F |
| 1.32 | 0.95 | > 200000 | 894 | > 200000 | 637 | 675 | CCOC(=O)C(=O)N(Cc1ccccc1)c1ccc2c(c1)O[C@H](COc1ccc(C(=N)N)cc1)CO2.O=C(O)C(F)(F)F |
| 0.51 | 0.47 | > 200000 | 1370 | 17600 | 1270 | 2690 | N=C(N)c1ccc(OC[C@@H]2COc3ccc(N(Cc4ccccc4)C(=O)C(=O)O)cc3O2)cc1 |
| 2.71 | 35.9 | > 200000 | 210 | > 200000 | 2700 | 77.8 | CCOC(=O)C(=O)N(Cc1ccccc1)c1ccc2c(c1)O[C@@H](COc1ccc(C(=N)N)cc1)CO2.O=C(O)C(F)(F)F |
